Measured values gathered from unrelated publications.
Lines come from different studies, so protocols differ.
Target: Receptor tyrosine-protein kinase erbB-2 (ERBB2, Homo sapiens, UniProt P04626)

Cn1cc(-c2cc(F)cc(N3CCn4c(cc5c4CCCC5)C3=O)c2CO)cc(Nc2ccc(N3CCN(C4COC4)CC3)cn2)c1=O  inhibition (enzyme activity; inhibitor; 0.1 µM): 7%
COc1ncccc1-c1cnn2ccc(N3CCN(C(=O)OC(C)C)CC3)nc12  remaining binding (binding; competition with immobilised ligand; 1 µM): 92%
CC(C)(C)c1cc(C=C(C#N)C#N)cc(Br)c1O  remaining activity (enzyme activity; inhibitor; 0.5 µM): 95.7%
N#CC1(c2ccccn2)CCN(Cc2cc(C(=O)O)c(=O)n3ccccc23)CC1  remaining binding (cell-free assay; competition with immobilised ligand; 1 µM): 96%
C#Cc1n[nH]c2c(-c3cn([C@@H](C)c4ccccc4)c(=O)[nH]c3=O)cc(F)cc12  inhibition (enzyme activity; inhibitor; 0.1 µM): -8.5%
Cn1cncc1[C@@](O)(COc1ccc(C#N)cc1-c1ccc(OC(F)(F)F)cc1)c1ccc(C#N)cc1  remaining binding (cell-free assay; competition with immobilised ligand; 1 µM): 94%
C[C@H](C(=O)N[C@H]1COc2ccccc2[C@@H]1S(C)(=O)=O)c1ccc(F)cc1  inhibition (enzyme activity; inhibitor; 10 µM): 0%
C#Cc1n[nH]c2c(-c3cn([C@@H](C)c4ccccn4)c(=O)[nH]c3=O)cc(F)cc12  inhibition (enzyme activity; inhibitor; 0.1 µM): -0.7%
Cc1nn(C)cc1-c1nc2c(N3CCN(Cc4ccc(Cl)cc4)CC3)c(Cl)cnc2[nH]1  remaining binding (binding; competition with immobilised ligand; 1 µM): 70%
c1ccc(C(NCCNC(c2ccccc2)c2ccccc2)c2ccccc2)cc1  inhibition (enzyme activity; inhibitor; 10 µM): -7%
COc1cc(Nc2ncc(F)c(Nc3ccc4c(n3)NC(=O)C(C)(C)O4)n2)cc(OC)c1OC  inhibition (binding; competition with immobilised ligand; 10 µM): 70%
Nc1ncc(-c2nc(N3CCOCC3)nc(N3CCOCC3)n2)c(C(F)F)n1  remaining binding (binding; competition with immobilised ligand; 10 µM): 65%
O=c1[nH]c2ccccc2n1C1CCN(Cc2ccc(-c3[nH]c4cc5ncnc5cc4nc3-c3ccccc3)cc2)CC1  remaining signal (cell-free assay; 0.5 µM): 88.9%
Cn1cc(-c2cccc(N3CCc4c(sc5c4CC(C)(C)C5)C3=O)c2CO)cc(Nc2ccncn2)c1=O  inhibition (enzyme activity; inhibitor; 1 µM): 54%
